# Active and inactive are the calls of the source.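 The calls were made as follows, unless noted: active = inhibition at or above 50% at 10 µM; inactive = inhibition below 50%.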
# What was measured:
# [1] = inhibitors of TNFa-induced NFkB p65 translocation, primary screen, imaging, HUVEC, MLSMR starter and 10KST1 sets (AID 438;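 active = inhibition above 20% together with a positive visual image hit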;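 also: compound added about 3h40 before a 20 min TNFalpha stimulation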;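 as to inhibition: signal is the nuclear over cytoplasmic p65 intensity ratio per well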); conditions: HUVEC TNFa-induced p65 nuclear translocation; cell count: measured here: nuclei count (cytotoxicity indicator), at 2.08 µM; inhibition: at 2 µM, stronger effect = higher value, 0% TNFa-plus-vehicle, 100% no-TNFa wells
# [2] = inhibitors of mutant huntingtin aggregation, primary screen, imaging, exon1htt(103Q)mCFP cells, high-content imaging (AID 483;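 active = visual image review flags a hit and inhibition of aggregation exceeds 20%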;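 also: compound exposure lasted 3 days before fixation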;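 as to nuclei count: percent of the per-plate median nuclei count of sample wells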); conditions: exon1htt(103Q)mCFP cell line, aggregate imaging, at 2 µM; inhibition of aggregation: stronger effect = higher value; nuclei count: measured here: cell count, toxicity
# [3] = inhibitors of E-selectin induction by TNFa, primary screen, imaging, HUVEC, immunofluorescence, MLSMR starter and 10KST1 sets (AID 487;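 active = visually confirmed hit in the image check and inhibition above 20%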;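 as to inhibition: signal is fraction of cell area covered by stained E-selectin grains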;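 as to nuclei count: 100% = median nuclei count of all wells on the same plate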); conditions: HUVEC TNFalpha-induced E-selectin immunofluorescence imaging, at 2 µM; inhibition: stronger effect = higher value; nuclei count: measured here: cell number, toxicity
# [4] = target: Voltage-gated potassium channel subunit beta-2 (Rattus norvegicus) (UniProt P62483); assay: KvBeta enzyme negative modulators, primary screen, biochemical, NADPH fluorescence (AID 622;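 active = fluorescence slope higher than the sample average by over 3 SD, cut at about -0.22 in these data, passing the limit was not always enough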;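 also: slope of raw intensity against log time taken from 70 to 1610 s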); conditions: recombinant KvBeta, 4-cyanobenzaldehyde reduction, at 10 µM, stronger effect = higher value
# Sequence of Voltage-gated potassium channel subunit beta-2 (Rattus norvegicus) (P62483 whole entry, looked up): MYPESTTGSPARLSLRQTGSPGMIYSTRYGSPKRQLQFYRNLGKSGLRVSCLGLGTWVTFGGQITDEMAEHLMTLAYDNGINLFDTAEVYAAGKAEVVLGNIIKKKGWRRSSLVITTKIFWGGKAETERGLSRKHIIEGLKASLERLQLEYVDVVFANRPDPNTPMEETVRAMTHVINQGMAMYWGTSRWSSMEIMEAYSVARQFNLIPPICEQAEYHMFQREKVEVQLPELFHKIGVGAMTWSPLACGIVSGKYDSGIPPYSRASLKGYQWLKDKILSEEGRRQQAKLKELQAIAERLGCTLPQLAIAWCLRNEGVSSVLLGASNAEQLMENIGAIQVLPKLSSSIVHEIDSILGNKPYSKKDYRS
# [5] = target: Voltage-gated potassium channel subunit beta-2 (Rattus norvegicus) (UniProt P62483); assay: KvBeta positive modulators, primary screen, biochemical, NADPH fluorescence (AID 623;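 active = NADPH fluorescence slope more negative than the mean of all samples by about 3 SD, 99.7% confidence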;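 also: fluorescence intensity change per second fitted from 20 to 320 s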); conditions: Recombinant KvBeta, NADPH fluorescence decrease slope, 10 min; at 10 µM; stronger effect = lower value
# [6] = target: Muscarinic acetylcholine receptor M4 (Homo sapiens) (UniProt P08173); assay: compounds altering M4/GIRK thallium flux, either direction, primary screen, M4 allosteric agonist project, cell-based, HEK293 M4/GIRK, BTC-AM (AID 625;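 active = fluorescence slope after compound addition differing from the mean of all tested samples at 99.7% confidence, mostly higher but some lower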;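 also: thallium influx through GIRK channels coupled to M4 in HEK293 cells with BTC-AM dye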); conditions: at 10 µM, actives lie on both sides
# Sequence of Muscarinic acetylcholine receptor M4 (Homo sapiens) (P08173 whole entry, looked up): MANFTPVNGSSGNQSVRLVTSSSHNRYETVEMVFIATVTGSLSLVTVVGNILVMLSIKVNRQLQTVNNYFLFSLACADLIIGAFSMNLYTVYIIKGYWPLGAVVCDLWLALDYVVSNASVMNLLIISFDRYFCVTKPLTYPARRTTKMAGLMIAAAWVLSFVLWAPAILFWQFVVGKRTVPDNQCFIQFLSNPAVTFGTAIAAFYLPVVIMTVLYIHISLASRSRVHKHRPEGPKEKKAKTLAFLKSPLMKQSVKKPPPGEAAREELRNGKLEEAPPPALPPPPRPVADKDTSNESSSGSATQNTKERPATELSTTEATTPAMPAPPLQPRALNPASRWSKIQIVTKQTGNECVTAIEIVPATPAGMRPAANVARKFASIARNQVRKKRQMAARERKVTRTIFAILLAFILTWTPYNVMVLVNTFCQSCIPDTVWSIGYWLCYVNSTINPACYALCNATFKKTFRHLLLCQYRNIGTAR
# Method in brief: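 Material – HEK293 cells with M4 receptor and GIRK channels · Buffer or medium – pH 7.3 thallium assay buffer · Doses – one dose, 10 µM final · Timing – cells overnight at 37 °C, BTC-AM loading 1 h, reads 2 min total · Measured by – kinetic fluorescence with BTC-AM dye · Controls – carbachol and DMSO controls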
# [7] = inhibitors of Sendai virus-induced IRF3 signaling, primary screen, TLR/RLR signaling modifier project, cell-based, Sendai virus stimulus, luciferase, 10K MLSCN set (AID 602276); conditions: HEK293 RL24 IRF3 luciferase reporter, at 10 µM, stronger effect = higher value;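 also: firefly luciferase from ISG56 promoter only with Renilla not read in this screen; 0% = Sendai virus plus DMSO and 100% = medium plus DMSO without virus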
# [8] = inhibitors of poly I:C-induced TLR3 signaling, primary screen, cell-based, poly I:C stimulus, luciferase, 10K MLSCN set (AID 602277;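 active = inhibition of the reporter signal at or above 50%; inactive = inhibition below 50%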); conditions: HEK293-TLR3 RL24 IRF3 luciferase reporter, at 10 µM, stronger effect = higher value
Compound,cell count [1],inhibition [1],inhibition of aggregation [2],nuclei count [2] [%],inhibition [3],nuclei count [3] [%],fluorescence slope [4],NADPH fluorescence slope [5],fluorescence slope [6],inhibition [7],inhibition [8]
N#C/C(C(=O)c1ccccc1)=C1/CCCN1,328,0.4% (inactive),-10.6% (inactive),109,-66.4% (inactive),134,-0.567 (inactive),-5.4e-05 (inactive),0.00513 (inactive),4.87% (inactive),-17.4% (inactive)
CC(C)(C)OC(=O)N1CCC(C(=O)N2CCCCCC2)CC1,383,4.6% (inactive),0.1% (inactive),90,-36.8% (inactive),97,-0.529 (inactive),-8e-05 (inactive),0.00575 (inactive),7.78% (inactive),11.9% (inactive)
COc1cc(C)nc(OCCNC(=O)COc2ccc(Cl)cc2C)n1,705,23.3% (active),-16% (inactive),109,-53.9% (inactive),123,-0.499 (inactive),0.00012 (inactive),0.00677 (inactive),-3.41% (inactive),-6.37% (inactive)
OCCn1c(CSc2nnc(-c3ccco3)n2-c2ccccc2)nc2ccc(Cl)cc21,724,10.5% (inactive),6.6% (inactive),78.4,14.6% (inactive),90.8,-0.574 (inactive),-3.2e-05 (inactive),0.00847 (inactive),9.6% (inactive),24.7% (inactive)
CCS(=O)(=O)Nc1ccc(C(=O)CC2(O)C(=O)Nc3ccccc32)cc1 (stereo not drawn),602,-11.9% (inactive),-19.6% (inactive),110,11.8% (inactive),107,-0.521 (inactive),0.000137 (inactive),0.00663 (inactive),14.3% (inactive),18.7% (inactive)
Nc1nnc(-c2cc3ccccc3oc2=O)s1,723,-6.8% (inactive),2.5% (inactive),94,-72.3% (inactive),123,-0.0269 (inactive),-7.7e-06 (inactive),0.0038 (inactive),-3.81% (inactive),-27.9% (inactive)
O=C(CN1C(=O)CC(c2ccco2)Sc2ccccc21)Nc1ccc2c(c1)OCCO2 (stereo not drawn),809,-2.8% (inactive),-218% (inactive),99.6,-69.7% (inactive),105,-0.459 (inactive),-1.9e-05 (inactive),0.0054 (inactive),14.9% (inactive),9.54% (inactive)
Cc1onc(-c2ccccc2Cl)c1C(=O)Nc1cccc(-c2cn3cccnc3n2)c1,369,-10.3% (inactive),7.8% (inactive),100,-4% (inactive),109,-0.0447 (inactive),-9.5e-06 (inactive),0.00573 (inactive),7.13% (inactive),1.48% (inactive)
Cc1cc(C(=O)O)ccc1-n1c(C)ccc1C,332,-3.7% (inactive),0.1% (inactive),106,-88.3% (inactive),118,-0.554 (inactive),-3.5e-05 (inactive),0.00607 (inactive),14.8% (inactive),20% (inactive)
CCOC(=O)CSc1nc2cc(C(=O)NCc3ccco3)ccc2c(=O)n1C1CCCCC1,455,4.3% (inactive),-11.8% (inactive),92,10% (inactive),93.7,-0.397 (inactive),-5.9e-05 (inactive),0.00847 (inactive),12.1% (inactive),18.6% (inactive)
COc1ccccc1CN(Cc1nc2ccccc2c(=O)[nH]1)C(=O)Nc1ccccc1,733,-6.8% (inactive),16.9% (inactive),87.7,-68.2% (inactive),134,-0.49 (inactive),-4.8e-05 (inactive),0.0059 (inactive),3.14% (inactive),12.2% (inactive)
Cc1nc2ccccc2c(=O)n1/N=C/c1ccncc1,644,-6.3% (inactive),-10.1% (inactive),109,-2.9% (inactive),92.1,-0.526 (inactive),-3.4e-05 (inactive),0.00441 (inactive),-4.49% (inactive),4.48% (inactive)
Cc1nc(/N=C\N(C)C)sc1C(=O)Nc1ccccc1,602,1.5% (inactive),-11.8% (inactive),113,-27.8% (inactive),97.5,-0.306 (inactive),-2e-05 (inactive),0.00595 (inactive),-2.68% (inactive),-18.9% (inactive)
CS(=O)(=O)N1CCN(C(=O)c2ccc(-c3ccccc3)cc2)CC1,481,4% (inactive),-11% (inactive),108,-287% (inactive),128,-0.541 (inactive),-5.8e-05 (inactive),0.00648 (inactive),18.4% (inactive),22.5% (inactive)
O=S(=O)(NC1=NCCC1)c1cccs1,524,-7% (inactive),11% (inactive),102,27.1% (inactive),103,-0.353 (inactive),-4.6e-05 (inactive),0.00585 (inactive),8.22% (inactive),5.63% (inactive)
COc1ccc(CC(=O)Nc2ccc(-c3nnc(-c4ccc(C)cc4)o3)cc2)cc1,411,0.5% (inactive),-17.7% (inactive),102,-101% (inactive),109,-0.454 (inactive),-9.3e-06 (inactive),0.0071 (inactive),8.75% (inactive),18.4% (inactive)
CCCc1cc(-c2n[nH]c(C)c2-c2ccc(C(=O)OCC)o2)c(O)cc1O,651,2% (inactive),-2.2% (inactive),88.5,-35.2% (inactive),113,-0.571 (inactive),-2e-05 (inactive),0.00514 (inactive),12.8% (inactive),17.9% (inactive)
CC(=O)Nc1ccc(S(=O)(=O)n2nc(C)cc2C)cc1,495,-20.7% (inactive),-16.2% (inactive),108,-163% (inactive),105,-0.546 (inactive),-0.000136 (inactive),0.00409 (inactive),10% (inactive),7.63% (inactive)
Cc1cc(/N=C/N(C)C)on1,522,1.5% (inactive),3.5% (inactive),104,-19.3% (inactive),104,-0.586 (inactive),-4.7e-05 (inactive),0.00679 (inactive),19% (inactive),16% (inactive)
CCn1nnc(NC(=O)c2cc3ccccc3o2)n1,332,0.5% (inactive),7.1% (inactive),87.2,-51% (inactive),102,-0.297 (inactive),-7.3e-06 (inactive),0.00628 (inactive),-50.7% (inactive),-120% (inactive)
CC(=O)N1C(=O)N(C)C2C1N(C(C)=O)C(=O)N2C (stereo not drawn),395,5.4% (inactive),7.3% (inactive),96.4,-4.1% (inactive),98.6,-0.574 (inactive),-5e-05 (inactive),0.00666 (inactive),11.1% (inactive),16.5% (inactive)
CC(C)CN1C(=O)c2ccc(C(=O)Nc3nccs3)cc2C1=O,513,8.1% (inactive),-20.1% (inactive),120,-335% (inactive),137,-0.586 (inactive),-2.9e-06 (inactive),0.00611 (inactive),13.3% (inactive),5.57% (inactive)
CC1CCCCN1CCNC(=O)c1ccc2c(=O)n(CCc3ccccc3)c(=O)[nH]c2c1 (stereo not drawn),105,116% (active),12.7% (inactive),91.2,-3.9% (inactive),119,-0.279 (inactive),-3.6e-05 (inactive),0.00585 (inactive),2.66% (inactive),-7.7% (inactive)
Cc1nc2nc(Cc3ccccc3)[nH]n2c(=O)c1Cc1ccccc1,351,-3.3% (inactive),-11.2% (inactive),97,-62.2% (inactive),96.1,-0.576 (inactive),-4.3e-05 (inactive),0.0029 (inactive),9.12% (inactive),15.7% (inactive)
O=C(CSc1nc(-c2ccc(F)cc2)cs1)N1CCOCC1,311,9.3% (inactive),20.5% (inactive),95.1,-45.8% (inactive),93.6,-0.462 (inactive),2.4e-05 (inactive),0.00525 (inactive),-23.2% (inactive),-106% (inactive)
COC(=O)c1ccc(CSc2nc(-c3ccc(OC)cc3)nc3c2c(=O)n(C)c(=O)n3C)o1,487,8.9% (inactive),-0.5% (inactive),89.2,-5.9% (inactive),103,-0.409 (inactive),0.000102 (inactive),0.00884 (inactive),24% (inactive),30.6% (inactive)
O=C(CCCN1C(=O)c2ccccc2C1=O)Oc1ccc(F)cc1,735,-11.6% (inactive),-0.5% (inactive),106,17.3% (inactive),96.8,-0.512 (inactive),1.4e-05 (inactive),0.00485 (inactive),12.5% (inactive),18.6% (inactive)
COc1cc(C2c3c(oc4c(C)cc(C)cc4c3=O)C(=O)N2Cc2cccnc2)cc(OC)c1OC (stereo not drawn),632,0.3% (inactive),7.3% (inactive),106,-4.3% (inactive),97.5,-0.552 (inactive),1.8e-05 (inactive),0.0049 (inactive),-24.2% (inactive),3.14% (inactive)
